From ChEMBL document CHEMBL4376840, “Application of Fluorine- and Nitrogen-Walk Approaches: Defining the Structural and Functional Diversity of 2-Phenylindole Class of Cannabinoid 1 Receptor Positive Allosteric Modulators” (J Med Chem, 2020)
Activity calls are given as the source filed them.

Experiments:
[1] = target: T1, Cannabinoid receptor 1 (Homo sapiens, UniProt P21554); assay: Positive allosteric modulatory activity at human CB1R expressed in CHO-K1 cells assessed as increase in CP55940-induced beta-arrestin2 recruitment after 90 mins in presence of CP55940 at EC20 concentration by pathhunter beta-arrestin assay relative to control; format: cell-based
How it was run: (§1)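 Read-out was chemiluminescent β-arrestin2 recruitment, fit with a 4-parameter regression. n = 1–3 independent experiments in duplicate.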

[2] = test system: Mus musculus; assay: Antiallodynic activity against CFA-induced mechanical allodynia CD1 mouse model assessed as effect on ipsilateral paw withdrawal threshold at 30 mg/kg, ip after 4 hrs post treatment by Von Frey test; format: functional, organism-based
How it was run: (§2)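 Time course in the CFA model at 30 mg/kg i.p. Ipsilateral and contralateral mechanical paw withdrawal thresholds were followed from 30 min to 4 h post-injection in wild-type and CB1 knockout mice. Compared with vehicle by ANOVA and Bonferroni post hoc tests.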

[3] = target: T1, Cannabinoid receptor 1; assay: Allosteric agonist activity at human CB1R expressed in CHO-K1 cells assessed as increase in beta arrestin2 recruitment after 90 mins by pathhunter beta-arrestin assay relative to CP55940; format: cell-based
How it was run: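 PathHunter CHO-K1 hCB1R cells (20,000/well) were held overnight in Opti-MEM with 1% FBS. Compound alone (0.10 nM – 10 μM) was given at 37°C for 90 min, then detection solution for 60 min at room temperature and chemiluminescence was read.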

[4] = target: Cannabinoid receptor 1 (Rattus norvegicus) (UniProt P20272); assay: Positive allosteric modulatory activity at N-terminal GFP-tagged rat CB1R receptor expressed in HEK293 cells assessed as leftward shift in CP55940 dependent concentration response curve for inhibition of forskolin-induced cAMP accumulation after 30 mins by TR-FRET assay; format: functional, cell-based
[5] = target: Cannabinoid receptor 1 (Rattus norvegicus) (UniProt P20272); assay: Allosteric agonist activity at N-terminal GFP-tagged rat CB1R expressed in HEK293 cells assessed as inhibition of forskolin-induced cAMP production by measuring cAMP accumulation at minimal level at higher concentrations after 30 min by TR-FRET assay relative to forskolin; format: functional, cell-based
How it was run: (§3)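 HEK293 cells stably expressing N-terminal GFP-tagged rat CB1R were trypsin-EDTA dissociated and resuspended in HBSS with 0.1% BSA and 0.5mM IBMX at 500 cells/well. Cells got 5μM forskolin plus compound (1 pM – 10 μM) alone for 30 min. 4-parameter fit; Emin is the lower plateau. n ≥ 3, triplicate.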

[6] = target: Cannabinoid receptor 1 (Rattus norvegicus) (UniProt P20272); assay: Positive allosteric modulatory activity at N-terminal GFP-tagged rat CB1R receptor expressed in HEK293 cells assessed as increase in CP55940-induced inhibition of forskolin-induced cAMP accumulation by measuring Emax for cAMP accumulation at low concentration of CP55940 at 0.001 microM after 30 mins by TR-FRET assay relative to forskolin; format: functional, cell-based
[7] = target: T1, Cannabinoid receptor 1; assay: Allosteric agonist activity at human CB1R expressed in CHO-K1 cells assessed as inhibition of forskolin-induced cAMP accumulation by measuring cAMP accumulation at minimal level at higher concentrations after 90 mins by hit-hunter cAMP assay relative to forskolin; format: functional, cell-based
How it was run: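 HitHunter CHO-K1 hCB1R cells (20,000/well) were held overnight in Opti-MEM with 1% FBS. They were then co-treated at 37°C with 10 μM forskolin plus compound alone (0.10 nM – 10 μM) for 90 min. Chemiluminescent cAMP detection followed (two 60-min room-temperature steps). Data as % forskolin, variable-slope 4-parameter fit; Emin is the lower plateau. n ≥ 6, triplicate.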

[8] = target: T1, Cannabinoid receptor 1; assay: Positive allosteric modulatory activity at human CB1R expressed in CHO-K1 cells assessed as increase in CP55940-induced inhibition of forskolin-induced cAMP accumulation after 90 mins in presence of 100 nM CP55940 by hit-hunter cAMP assay; format: functional, cell-based
How it was run: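 Uses the HitHunter CHO-K1 hCB1R cAMP set-up above. Data normalized to % forskolin, 4-parameter fit. n ≥ 6, triplicate.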

[9] = target: Cannabinoid receptor 1 (Rattus norvegicus, UniProt P20272); assay: Allosteric agonist activity at N-terminal GFP-tagged rat CB1R expressed in HEK293 cells assessed as inhibition of forskolin-induced cAMP production after 30 min by TR-FRET assay; format: functional, cell-based; how it was run: as §3
[10] = rat, microsomes, 1 µM
[11] = target: T1, Cannabinoid receptor 1; assay: Agonist activity at human CB1 receptor expressed in CHO cell membranes assessed as increase in G-protein coupling by measuring [35S]GTPgammaS binding after 90 mins in presence of [35S]GTPgammaS by liquid scintillation analysis; format: functional
How it was run: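 [35S]GTPγS binding to G protein in membranes from CHO cells stably expressing human CB1R, with test compound given alone. Data fit to a variable-slope 4-parameter nonlinear regression. n = 4–6 independent experiments in duplicate.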

[12] = target: T1, Cannabinoid receptor 1; assay: Positive allosteric modulatory activity at human CB1R expressed in CHO-K1 cells assessed as increase in CP55940-induced beta-arrestin2 recruitment after 90 mins in presence of CP55940 at EC20 concentration by pathhunter beta-arrestin assay; format: cell-based; how it was run: as §1
[13] = buffer, pH 7.4, 2 h
[14] = test system: Mus musculus; assay: Antiallodynic activity in ip dosed CFA-induced mechanical allodynia CD1 mouse model assessed as increase in ipsilateral paw withdrawal threshold measured every 3 hrs for 2 days post treatment by Von Frey test; format: functional, organism-based
How it was run: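 Mice received CFA injection into one paw. Mechanical paw withdrawal thresholds were measured in the injected (ipsilateral) and contralateral paws after i.p. compound at 0.1, 0.3, 1, 3, 10 or 30 mg/kg, compared with vehicle-treated groups at the same times.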

[15] = test system: Mus musculus; assay: Antiallodynic activity against CFA-induced mechanical allodynia CD1 mouse model assessed as increase in ipsilateral paw withdrawal threshold at 30 mg/kg, ip after […] post treatment by Von Frey test; format: functional, organism-based
[16] = test system: Mus musculus; assay: Antinociceptive activity in ip dosed C57BL/6 mouse after 20 mins post treatment by warm water tail-flick assay; format: functional, organism-based
[17] = target: T1, Cannabinoid receptor 1; assay: Displacement of [3H]SR141716A from human CB1R receptor expressed in CHO cell membranes after 2 hrs by liquid scintillation spectrometry analysis
[18] = target: Cannabinoid receptor 1 (Rattus norvegicus) (UniProt P20272); assay: Positive allosteric modulatory activity at N-terminal GFP-tagged rat CB1R receptor expressed in HEK293 cells assessed as downward shift in CP55940 dependent concentration response curve for inhibition of forskolin-induced cAMP accumulation after 30 mins by TR-FRET assay; format: functional, cell-based
[19] = test system: Mus musculus; assay: Antiallodynic activity against CFA-induced mechanical allodynia CB1 receptor knockout CD1 mouse assessed as effect on ipsilateral paw withdrawal threshold at 30 mg/kg, ip measured for 0.5 to 4 hrs by Von Frey test; format: functional, organism-based; how it was run: as §2

T1 sequence (P21554 whole entry): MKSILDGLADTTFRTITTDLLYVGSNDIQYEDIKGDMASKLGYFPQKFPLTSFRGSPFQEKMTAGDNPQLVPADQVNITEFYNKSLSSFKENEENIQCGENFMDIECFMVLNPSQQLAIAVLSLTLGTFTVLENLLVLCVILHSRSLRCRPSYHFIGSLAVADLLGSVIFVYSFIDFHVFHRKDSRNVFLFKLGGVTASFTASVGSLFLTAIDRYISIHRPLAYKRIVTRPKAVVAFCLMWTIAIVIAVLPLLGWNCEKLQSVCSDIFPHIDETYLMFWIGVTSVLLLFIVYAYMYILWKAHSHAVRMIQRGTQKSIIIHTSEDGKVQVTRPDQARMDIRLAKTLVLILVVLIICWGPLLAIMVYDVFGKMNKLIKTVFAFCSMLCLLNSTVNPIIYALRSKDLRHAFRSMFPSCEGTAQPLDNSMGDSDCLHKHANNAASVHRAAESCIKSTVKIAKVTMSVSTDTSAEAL
Chain of Cannabinoid receptor 1 (Rattus norvegicus) (P20272 whole entry): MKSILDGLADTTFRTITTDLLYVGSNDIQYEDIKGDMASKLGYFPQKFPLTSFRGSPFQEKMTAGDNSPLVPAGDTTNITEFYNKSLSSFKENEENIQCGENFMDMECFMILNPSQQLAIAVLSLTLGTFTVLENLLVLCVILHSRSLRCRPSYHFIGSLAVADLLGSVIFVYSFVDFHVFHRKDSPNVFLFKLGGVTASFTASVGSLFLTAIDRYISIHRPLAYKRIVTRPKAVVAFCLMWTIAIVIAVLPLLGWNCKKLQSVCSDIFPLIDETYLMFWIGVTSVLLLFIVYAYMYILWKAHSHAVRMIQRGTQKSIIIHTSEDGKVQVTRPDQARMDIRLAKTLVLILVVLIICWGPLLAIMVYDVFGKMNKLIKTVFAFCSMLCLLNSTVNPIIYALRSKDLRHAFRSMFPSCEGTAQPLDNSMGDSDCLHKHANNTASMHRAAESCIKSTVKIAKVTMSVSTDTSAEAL
Chain of Cannabinoid receptor 1 (Rattus norvegicus, UniProt P20272) (P20272 whole entry): as above

## O=[N+]([O-])CC(c1ccccc1F)c1c(-c2cccc(F)c2)[nH]c2cc(F)ccc12 (configuration not stated)
[1]
  Emax: 71%
[2]
  Activity: inactive
[3]
  Emax: 34%
[4]
  Activity: Dose-dependent effect
[5]
  Emin: 32%
[6]
  Emax: 76%
[7]
  Emin: 4.2%
[8]
  EC50: 2.2 nM
[9]
  EC50: 27 nM
[10]
  CLH: 248 µL/min
[11]
  EC50: 47 nM
[12]
  EC50: 750 nM
[13]
  Kinetic_solubility: 1.56 µM
[14]
  Activity: Dose-dependent effect
[15]
  Activity: Active
[16]
  Activity: Dose-dependent effect
[17]
  Ki: 4.8 nM
[18]
  Activity: Dose-dependent effect
[19]
  Activity: inactive

## O=[N+]([O-])CC(c1ccccc1F)c1c(-c2cccc(F)c2)[nH]c2c(F)cccc12 (configuration not stated)
[1]
  Emax: 82%
[2]
  Activity: inactive
[3]
  Emax: 25%
[4]
  Activity: Dose-dependent effect
[5]
  Emin: 30%
[6]
  Emax: 74%
[7]
  Emin: 18%
[8]
  EC50: 1.7 nM
[9]
  EC50: 26 nM
[11]
  EC50: 33 nM
[12]
  EC50: 510 nM
[13]
  Kinetic_solubility: 1.56 µM
[14]
  Activity: Dose-dependent effect
[15]
  Activity: Active
[16]
  Activity: Dose-dependent effect
[17]
  Ki: 5.2 nM
[18]
  Activity: Dose-dependent effect
[19]
  Activity: inactive
